pIC50: −log10 of the molar value. Calls of active or inactive are those of the source. No cut-off for these calls is given here.
Assays:
HCT-116 [1] = assay: Cytotoxicity against human HCT116 cells after 24 hrs by MTT assay; type: cell-based; settings: HCT-116, 24 h
Procedure, shortened: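 HCT116 cells in RPMI-1640 with 10% FCS and 2 mM glutamine, seeded at 2.5 × 10³ per well and attached overnight. Exposed to compound for 24 h, then drug replaced with fresh medium, growth to 96 h total. MTT 1.5 mM final for 4 h, formazan in DMSO, A540. IC50 = concentration giving 50% OD reduction versus vehicle; ≥3 separate experiments.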

[2] = Drug uptake in nucleus of human MDA468 cells assessed as subcellular localization at 25 uM after 3 hrs by phalloidin-based fluorescent imaging; type: ADME, cell-based; settings: mda-mb-468, 3 h
Procedure, shortened: (§1)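 MDA-MB-468 cells on coverslips at about 70% confluence treated 3 h. Fixed in 3.6% formaldehyde plus 0.2% glutaraldehyde, permeabilized with 0.1% Triton X-100, blocked in 10% BSA. Counterstained with Alexa Fluor 568 phalloidin (1:1000) to show actin architecture. Compound fluorescence imaged at excitation 340 nm, emission 520 nm; phalloidin visualized at 568 nm.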

HCT-116 [3] = assay: Cytotoxicity against human HCT116 cells after 96 hrs by MTT assay; type: cell-based; settings: HCT-116, 96 h
Procedure, shortened: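 HCT116 cells in RPMI-1640 with 10% FCS and 2 mM glutamine, seeded at 2.5 × 10³ per well, left overnight, then exposed continuously for 96 h in full medium. Viability by MTT (1.5 mM final, 4 h, DMSO solubilization, A540). IC50 = concentration reducing OD by 50% relative to vehicle controls; repeated on at least three occasions.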

Nucleic Acid = assay: Binding affinity to calf thymus DNA assessed as increase in melting temperature at 10 uM; type: nucleic-acid assay; settings: Bos taurus
Procedure, shortened: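 Calf thymus DNA (20 μg/mL) with 10 μM compound in low-salt phosphate buffer (7.5 mM NaH₂PO₄, 1 mM EDTA, pH 7.0). Cuvettes heated from 37 to 98 °C with A260 read at every degree. Tm taken from at least three independent determinations; 10 μM adriamycin served as positive control.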

[4] = Drug uptake in cytoplasm of human MDA468 cells at 25 uM after 3 hrs by phalloidin-based fluorescence imaging; type: ADME, cell-based; settings: mda-mb-468, 3 h; procedure, shortened: as §1
[5] = molecular target: T1, Ribosyldihydronicotinamide dehydrogenase [quinone] (Homo sapiens) (UniProt P16083); assay: Ratio of IC50 for human recombinant NQO2 in the presence of BSA to IC50 for human recombinant NQO2 in the absence of BSA
T1 sequence (whole entry): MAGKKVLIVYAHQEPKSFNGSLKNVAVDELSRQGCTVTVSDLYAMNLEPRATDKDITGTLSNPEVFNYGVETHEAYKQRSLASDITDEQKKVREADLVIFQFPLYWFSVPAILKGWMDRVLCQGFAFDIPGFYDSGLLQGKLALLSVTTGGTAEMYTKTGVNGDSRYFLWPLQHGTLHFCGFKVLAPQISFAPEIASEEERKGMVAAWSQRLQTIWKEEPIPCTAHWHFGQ
Procedure, shortened: (§2)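 Recombinant human NQO2 (His-tag/size-exclusion purified from E. coli BL21) diluted to give about 0.1 A/min. Assay in 50 mM phosphate pH 7.4 with 40 μM DCPIP, 200 μM NRH, and inhibitor in DMSO (1.0% v/v final), with or without 2 μM BSA, at 37 °C. DCPIP reduction followed at 600 nm. IC50 = 50% reduction of initial rate by nonlinear fit; triplicates, three experiments.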

[6] = molecular target: T2, Ribosyldihydronicotinamide dehydrogenase [quinone] (Homo sapiens, UniProt P16083); assay: Inhibition of human recombinant NQO2 assessed as reduction of DCPIP by spectrophotometry in the presence of 2 uM BSA
T2 sequence (P16083 whole entry): T1 sequence (whole entry)
Procedure, shortened: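 Recombinant human NQO2 (His-tag/size-exclusion purified, expressed in BL21 codon+ cells) in 50 mM phosphate pH 7.4 with 40 μM DCPIP and 200 μM NRH, 2 μM BSA present, inhibitor in DMSO (1.0% v/v final), 37 °C. DCPIP reduction followed at 600 nm; IC50 = 50% drop in initial rate by nonlinear fit; triplicates, three experiments.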

[7] = molecular target: T1, Ribosyldihydronicotinamide dehydrogenase [quinone] (Homo sapiens); assay: Inhibition of NQO2-mediated activation of CB1954 in human MDA468 cells at 100 uM after 3 hrs in the presence of 100 uM […]; type: cell-based; settings: MDA-MB-468
Procedure, shortened: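 MDA468 cells exposed 3 h to inhibitor together with CB1954 (10 μM in figure; varying concentrations per methods) plus 100 μM NRH cofactor. Cells then washed with PBS, refed with fresh medium, and incubated to 96 h total. Viability measured by MTT assay; protection from CB1954 toxicity serves as a readout of cellular NQO2 inhibition.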

[8] = molecular target: T2, Ribosyldihydronicotinamide dehydrogenase [quinone]; assay: Inhibition of human recombinant NQO2 assessed as reduction of DCPIP by spectrophotometry; procedure, shortened: as §2
[9] = Drug uptake in nucleus of human MDA468 cells assessed as subcellular localization at 5 uM after 3 hrs by phalloidin-based fluorescent imaging; type: ADME, cell-based; settings: mda-mb-468, 3 h
Procedure, shortened: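 MDA-MB-468 cells grown on coverslips to about 70% confluency, exposed 3 h, fixed in 3.6% formaldehyde plus 0.2% glutaraldehyde, permeabilised with 0.1% Triton X-100, blocked in 10% BSA, stained with Alexa Fluor 568 phalloidin (1:1000) for actin. Imaged by fluorescence microscopy; compound excited at 340 nm, emission 520 nm; phalloidin read at 568 nm.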

Structure (SMILES) | Drug uptake [2] | Tm (Nucleic Acid) [°C] | Drug uptake [4] | Ratio IC50 [5] | inhibition [7] | pIC50 [8] | pIC50 (HCT-116 [1]) | pIC50 (HCT-116 [3]) | pIC50 [6] | Drug uptake [9]
CN(C)CCNc1ccc2ncn3c4ccccc4c(=O)c1c23 |  |  |  | 38 |  | 6.94 | 5.60 | 6.22 |  | 
CN(C)CCNc1ccc2ncn3c4ccc(F)cc4c(=O)c1c23 |  |  |  |  |  | 7.01 | 5.54 | 6.18 |  | 
Cc1nc2ccc(NCCN(C)C)c3c(=O)c4ccccc4n1c23 |  |  |  |  |  | 7.05 | 5.71 | 6.30 |  | 
Cc1nc2ccc(NCCN(C)C)c3c(=O)c4cc(Br)ccc4n1c23 |  |  |  |  |  | 7.13 | 5.72 | 6.36 |  | 
C[N+](C)([O-])CCNc1ccc2ncn3c4ccccc4c(=O)c1c23 |  |  |  | 6.5 |  | 7.02 | 4.39 | 4.92 |  | 
Cc1nc2ccc(NCC[N+](C)(C)[O-])c3c(=O)c4cc(F)ccc4n1c23 |  |  |  |  |  | 7.01 | 4.51 | 5.04 |  | 
COc1ccc2c(c1)c(=O)c1c(NCC[N+](C)(C)[O-])ccc3nc(C)n2c31 |  |  |  |  |  | 7.14 | 4.24 | 4.94 |  | 
Cc1nc2ccc(NCC[N+](C)(C)[O-])c3c(=O)c4ccccc4n1c23 |  |  |  |  |  | 7.25 | 4.46 | 4.79 |  | 
COc1cccc2c1C(=O)c1c(O)c3c(c(O)c1C2=O)C[C@@](O)(C(=O)CO)C[C@@H]3O[C@H]1C[C@H](N)[C@H](O)[C@H](C)O1 |  | 90.8 |  |  |  |  |  |  |  | 
CN(C)CCNc1ccc2ncn3c4ccc(O)cc4c(=O)c1c23 |  |  |  |  |  | 7.08 | 5.79 | 6.43 |  | 
CCN(CC)CCNc1ccc2ncn3c4ccc(O)cc4c(=O)c1c23 [C-1311] |  |  |  |  |  | 6.90 | 5.38 | 5.94 |  | 
Cc1nc2ccc(NCCN(C)C)c3c(=O)c4cc(F)ccc4n1c23 |  |  |  |  |  | 7.08 | 5.68 | 6.29 |  | 
COc1ccc2c(c1)c(=O)c1c(NCCN(C)C)ccc3ncn2c31 |  | 88.6 |  | 54 |  | 7.23 | 5.68 | 6.29 | 5.49 | Active
COc1ccc2c(c1)c(=O)c1c(NCCN(C)C)ccc3nc(C)n2c31 |  |  |  |  |  | 7.34 | 5.73 | 6.34 |  | 

More lines, in order of rising pIC50 [8], values ahead:

Drug uptake [2] | Tm (Nucleic Acid) [°C] | Drug uptake [4] | Ratio IC50 [5] | inhibition [7] | pIC50 [8] | Structure (SMILES) | pIC50 (HCT-116 [1]) | pIC50 (HCT-116 [3]) | pIC50 [6] | Drug uptake [9]
 |  |  |  |  | 6.69 | C[N+](C)([O-])CCNc1ccc2ncn3c4ccc(F)cc4c(=O)c1c23 | 4.39 | 4.76 |  | 
 |  |  |  |  | 7.05 | Cc1nc2ccc(NCCN(C)C)c3c(=O)c4cc(O)ccc4n1c23 | 5.52 | 6.02 |  | 
 |  |  |  |  | 7.27 | CCN(CC)CCNc1ccc2nc(C)n3c4ccc(O)cc4c(=O)c1c23 | 5.26 | 6.03 |  | 
 |  |  |  |  | 7.33 | Cc1nc2ccc(NCC[N+](C)(C)[O-])c3c(=O)c4cc(Br)ccc4n1c23 | 4.31 | 4.97 |  | 
 |  |  |  |  | 7.38 | C[N+](C)([O-])CCNc1ccc2ncn3c4ccc(O)cc4c(=O)c1c23 | 4.41 | 4.71 |  | 
Not Active | 85 | Active | 7 | Active | 7.85 | COc1ccc2c(c1)c(=O)c1c(NCC[N+](C)(C)[O-])ccc3ncn2c31 | 4.39 | 4.89 | 7.01 | 

Source: ChEMBL document CHEMBL1833815, “Novel inhibitors of NRH:quinone oxidoreductase 2 (NQO2): crystal structures, biochemical activity, and intracellular effects of imidazoacridin-6-ones” (J Med Chem, 2011)
